ChEMBL document CHEMBL1137220, “2-(2-(dimethylaminomethyl)phenoxy)-5-iodophenylamine: an improved serotonin transporter imaging agent” (J Med Chem, 2004)

Columns and labels:
[1] = Distribution ratio in striatum and cerebellum was determined after 11 hrs of intravenous administration of the compound; [125I]- is used as radioactive isotope; assay type: ADME, tissue-based; conditions: rat
Summary of the method: (§1)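 Rats, three per group, given 10 μCi tracer in 0.2 mL saline into the femoral vein under ether anesthesia, then killed by cardiac excision at the stated time. Brain regions were dissected, weighed and counted. Percent dose/g was calculated against a 1% diluted aliquot of the injected dose. The ratio is (region − cerebellum)/cerebellum on a % dose/g basis, with cerebellum as background.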

[2] = Biodistribution in rat brain was determined after 6 hours of intravenous administration of the compound; [125I]- is used as radioactive isotope; assay type: ADME, organism-based; conditions: in vivo
Summary of the method: (§2)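 Rats under ether anesthesia, three per group, received 10 μCi tracer in 0.2 mL saline into the femoral vein. They were killed by cardiac excision under ether at each time point. Organs were removed, weighed and counted. Percent dose per organ was calculated against a 1%-of-injected-dose standard counted at the same time.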

[3] = Distribution ratio in striatum and cerebellum was determined after 30 min of intravenous administration of the compound; [125I]- is used as radioactive isotope; assay type: ADME, tissue-based; conditions: rat, 0.5 h; summary of the method: as §1
[4] = Regional brain distribution in rat hypothalamus was determined after 6 hours of intravenous administration of the compound; [125I]- is used as radioactive isotope; assay type: ADME, tissue-based; conditions: in vivo
Summary of the method: (§3)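 Rats, three per group, injected with 10 μCi tracer in 0.2 mL saline via the femoral vein under ether anesthesia and killed by cardiac excision at the stated time. Cortex (frontal plus occipital), striatum, hippocampus, cerebellum and hypothalamus were dissected, weighed and gamma-counted. Values are % dose/g, calculated by comparison with counts of a 100-fold diluted aliquot of the injected dose.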

[5] = Regional brain distribution in rat hippocampus was determined after 30 min of intravenous administration of the compound; [125I]- is used as radioactive isotope; assay type: ADME, tissue-based; conditions: in vivo, 0.5 h; summary of the method: as §3
[6] = Biodistribution in rat heart was determined after 6 hours of intravenous administration of the compound; [125I]- is used as radioactive isotope; assay type: ADME, organism-based; conditions: in vivo; summary of the method: as §2
[7] = Biodistribution in rat lung was determined after 240 min of intravenous administration of the compound; [125I]- is used as radioactive isotope; assay type: ADME, organism-based; conditions: in vivo, 4 h; summary of the method: as §2
[8] = Biodistribution in rat lung was determined after 11 hours of intravenous administration of the compound; [125I]- is used as radioactive isotope; assay type: ADME, organism-based; conditions: in vivo; summary of the method: as §2
[9] = Regional brain distribution in rat striatum was determined after 6 hours of intravenous administration of the compound; [125I]- is used as radioactive isotope; assay type: ADME, tissue-based; conditions: in vivo; summary of the method: as §3
[10] = Distribution ratio in hippocampus and cerebellum was determined after 6 hrs of intravenous administration of the compound; [125I]- is used as radioactive isotope; assay type: ADME, tissue-based; conditions: rat
Summary of the method: (§4)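 After femoral-vein injection of 10 μCi [¹²⁵I] tracer in 0.2 mL saline under ether anaesthesia (three rats per group), brain regions were dissected, weighed and counted: cortex (frontal plus occipital), hippocampus, hypothalamus and cerebellum. %dose/g was calculated against a diluted injected-dose standard. Ratio = (region − cerebellum)/cerebellum on a %dose/g basis, with cerebellum as the background region.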

[11] = Biodistribution in rat spleen was determined after 11 hours of intravenous administration of the compound; [125I]- is used as radioactive isotope; assay type: ADME, organism-based; conditions: in vivo
Summary of the method: (§5)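 Rats, three per group, under ether anaesthesia, received 10 μCi of [¹²⁵I]-labelled tracer in 0.2 mL saline into the femoral vein. They were killed by cardiac excision under ether at each time point. Organs were removed, weighed and counted. Percent dose per organ was calculated against counts of a 1% aliquot of the injected dose (100-fold diluted) counted at the same time.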

[12] = Regional brain distribution in rat hypothalamus was determined after 30 min of intravenous administration of the compound; [125I]- is used as radioactive isotope; assay type: ADME, tissue-based; conditions: in vivo, 0.5 h; summary of the method: as §3
[13] = Biodistribution in rat blood was determined after 6 hours of intravenous administration of the compound; [125I]- is used as radioactive isotope; assay type: ADME, organism-based; conditions: in vivo; summary of the method: as §2
[14] = Distribution ratio in cortex and cerebellum was determined after 240 min of intravenous administration of the compound; [125I]- is used as radioactive isotope; assay type: ADME, tissue-based; conditions: rat, 4 h; summary of the method: as §4
[15] = Biodistribution in rat liver was determined after 11 hours of intravenous administration of the compound; [125I]- is used as radioactive isotope; assay type: ADME, organism-based; conditions: in vivo; summary of the method: as §2
[16] = Regional brain distribution in rat cortex was determined after 240 min of intravenous administration of the compound; [125I]- is used as radioactive isotope; assay type: ADME; conditions: in vivo, 4 h; summary of the method: as §3
[17] = Biodistribution in rat heart was determined after 30 min of intravenous administration of the compound; [125I]- is used as radioactive isotope; assay type: ADME, organism-based; conditions: in vivo, 0.5 h; summary of the method: as §2
[18] = Distribution ratio in hippocampus and cerebellum was determined after 240 min of intravenous administration of the compound; [125I]- is used as radioactive isotope; assay type: ADME, tissue-based; conditions: rat, 4 h; summary of the method: as §4
[19] = Distribution ratio in hippocampus and cerebellum was determined after 60 min of intravenous administration of the compound; [125I]- is used as radioactive isotope; assay type: ADME, tissue-based; conditions: rat, 1 h; summary of the method: as §4
[20] = Distribution ratio in hypothalamus and cerebellum was determined after 24 hours of intravenous administration of the compound; [125I]- is used as radioactive isotope; assay type: ADME, tissue-based; conditions: rat; summary of the method: as §4
[21] = Distribution ratio in hippocampus and cerebellum was determined after 11 hrs of intravenous administration of the compound; [125I]- is used as radioactive isotope; assay type: ADME, tissue-based; conditions: rat; summary of the method: as §4
[22] = Regional brain distribution in rat hippocampus was determined after 240 min of intravenous administration of the compound; [125I]- is used as radioactive isotope; assay type: ADME, tissue-based; conditions: in vivo, 4 h; summary of the method: as §3
[23] = Biodistribution in rat lung was determined after 120 min of intravenous administration of the compound; [125I]- is used as radioactive isotope; assay type: ADME, organism-based; conditions: in vivo, 2 h; summary of the method: as §2
[24] = Biodistribution in rat muscle was determined after 120 min of intravenous administration of the compound; [125I]- is used as radioactive isotope; assay type: ADME, organism-based, Muscle tissue; conditions: in vivo, 2 h; summary of the method: as §5
[25] = Regional brain distribution in rat cerebellum was determined after 120 min of intravenous administration of the compound; [125I]- is used as radioactive isotope; assay type: ADME, tissue-based; conditions: in vivo, 2 h; summary of the method: as §3
[26] = Biodistribution in rat brain was determined after 24 hours of intravenous administration of the compound; [125I]- is used as radioactive isotope; assay type: ADME, organism-based; conditions: in vivo; summary of the method: as §2
[27] = Distribution ratio in hypothalamus and cerebellum was determined after 11 hours of intravenous administration of the compound; [125I]- is used as radioactive isotope; assay type: ADME, tissue-based; conditions: rat; summary of the method: as §4
[28] = Regional brain distribution in rat cortex was determined after 60 min of intravenous administration of the compound; [125I]- is used as radioactive isotope; assay type: ADME; conditions: in vivo, 1 h; summary of the method: as §3
[29] = Biodistribution in rat brain was determined after 60 min of intravenous administration of the compound; [125I]- is used as radioactive isotope; assay type: ADME, organism-based; conditions: in vivo, 1 h; summary of the method: as §2
[30] = Regional brain distribution in rat hippocampus was determined after 120 min of intravenous administration of the compound; [125I]- is used as radioactive isotope; assay type: ADME, tissue-based; conditions: in vivo, 2 h; summary of the method: as §3
[31] = Biodistribution in rat thyroid was determined after 6 hours of intravenous administration of the compound; [125I]- is used as radioactive isotope; assay type: ADME, organism-based, Thyroid gland; conditions: in vivo; summary of the method: as §5
[32] = Biodistribution in rat skin was determined after 240 min of intravenous administration of the compound; [125I]- is used as radioactive isotope; assay type: ADME, organism-based, Zone of skin; conditions: in vivo, 4 h; summary of the method: as §5
[33] = Biodistribution in rat liver was determined after 30 min of intravenous administration of the compound; [125I]- is used as radioactive isotope; assay type: ADME, organism-based; conditions: in vivo, 0.5 h; summary of the method: as §2
[34] = Biodistribution in rat heart was determined after 120 min of intravenous administration of the compound; [125I]- is used as radioactive isotope; assay type: ADME, organism-based; conditions: in vivo, 2 h; summary of the method: as §2

CN(C)Cc1ccccc1Oc1ccc(I)cc1N
Dose/g [1]: 0.14% | Dose [2]: 0.11% | Dose/g [3]: 0.83% | Dose/g [4]: 0.09% | Dose/g [5]: 1.06% | Dose [6]: 0.08% | Dose [7]: 0.37% | Dose [8]: 0.16% | Dose/g [9]: 0.068% | Dose/g [10]: 1.21% | Dose [11]: 0.09% | Dose/g [12]: 1.3% | Dose [13]: 3.29% | Dose/g [14]: 1.12% | Dose [15]: 2.64% | Dose/g [16]: 0.12% | Dose [17]: 0.32% | Dose/g [18]: 2.47% | Dose/g [19]: 1.3% | Dose/g [20]: 0.23% | Dose/g [21]: 0.09% | Dose/g [22]: 0.2% | Dose [23]: 0.88% | Dose [24]: 9.18% | Dose/g [25]: 0.21% | Dose [26]: 0.01% | Dose/g [27]: 0.44% | Dose/g [28]: 0.95% | Dose [29]: 1.74% | Dose/g [30]: 0.65% | Dose [31]: 2.68% | Dose [32]: 12.6% | Dose [33]: 7.1% | Dose [34]: 0.13%
